# Laboratory results: ChEMBL document CHEMBL1275508, “Edelfosine induces an apoptotic process in Leishmania infantum that is regulated by the ectopic expression of Bcl-XL and Hrk” (2008)
# Experiments:
# Leishmania infantum [1] = test: Induction of apoptosis in wild-type Leishmania infantum promastigotes cells at 40 uM after 24 hrs by TUNEL assay; type: functional
# In short: (§1)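 Wild-type promastigotes or those transfected with empty pX63, pX63-bcl-XL (HA-tagged) or pX63-hrk (FLAG-tagged) left untreated or exposed to 40 µM drug for 24 h; DNA nicks labelled by TUNEL, imaged by confocal microscopy with PI and DIC; percentage TUNEL-positive cells from image analysis, mean ± SD, n = 3.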
# Leishmania infantum [2] = test: Antimicrobial activity against Leishmania infantum promastigotes; type: functional; details: read-out: LD50 (the source's name)
# In short: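 L. infantum promastigotes (M/CAN/ES/96/BCN150 MON-1), exponentially growing at 2 × 10^6 parasites/ml, incubated 24 h with increasing drug concentrations; stained with 5 µM propidium iodide and dead (PI-positive) parasites counted by flow cytometry; 50% lethal dose estimated from concentration–response fit.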
# Leishmania infantum [3] = test: Antimicrobial activity against Leishmania infantum promastigotes assessed as increase in hypodiploid cell formation after 24 hrs by flow cytometry; type: functional, organism-based
# In short: (§2)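 Exponentially growing L. infantum promastigotes (2 × 10^6/ml, strain M/CAN/ES/96/BCN150 MON-1) exposed 24 h to increasing drug concentrations; DNA content analysed by flow cytometry, scoring percentage of hypodiploid cells as DNA degradation.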
# Leishmania infantum [4] = test: Antimicrobial activity against Leishmania infantum promastigotes assessed as increase in DNA degradation after 24 hrs by flow cytometry; type: functional, organism-based; in short: as §2
# Leishmania infantum [5] = test: Induction of apoptosis in Leishmania infantum promastigotes cells harboring with plasmid pX63 carrying Bcl-XL gene at 40 uM after 24 hrs by TUNEL assay; type: functional; in short: as §1
# Leishmania infantum [6] = test: Induction of apoptosis in Leishmania infantum promastigotes cells harboring pX63 expression vector at 40 uM after 24 hrs by TUNEL assay; type: functional; in short: as §1
# Leishmania infantum [7] = test: Induction of apoptosis in Leishmania infantum promastigotes cells harboring with plasmid pX63 carrying Hrk gene at 40 uM after 24 hrs by TUNEL assay; type: functional; in short: as §1
smiles,measurement,setting,value
CCCCCCCCCCCCCCCCCCOCC(COP(=O)([O-])OCC[N+](C)(C)C)OC (stereo not given) [EDELFOSINE],Activity,Leishmania infantum [1],42.5%
same,LC50,Leishmania infantum [2],27 µM
same,Activity,Leishmania infantum [3],Dose-dependent effect
same,Activity,Leishmania infantum [4],Dose-dependent effect
same,Activity,Leishmania infantum [5],26.7%
same,Activity,Leishmania infantum [6],47.4%
same,Activity,Leishmania infantum [7],92.5%
CCCCCCCCCCCCCCCCOP(=O)([O-])OCC[N+](C)(C)C [MILTEFOSINE],LC50,Leishmania infantum [2],47 µM
same,Activity,Leishmania infantum [3],Dose-dependent effect
same,Activity,Leishmania infantum [4],Dose-dependent effect
